Measured values taken from ChEMBL document CHEMBL4428115, “Molecular docking studies, biological and toxicity evaluation of dihydroisoquinoline derivatives as potential anticancer agents” (Bioorg Med Chem, 2016).
Calls of active or inactive are those of the source. The rule behind the calls is not given here.

How the values were obtained:
[1] = Antiproliferative activity against HLMEC after 72 hrs by SRB assay; design: species or system Homo sapiens
How it was run: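 Adherent cells plated at 1 × 10^4 per well 24 h before treatment, then exposed 72 h to compounds diluted from 20 mg/mL DMSO stock (0.01–1000 µg/mL). Fixed in cold 50% TCA at 4°C for 1 h, stained with 0.4% sulforhodamine B, bound dye extracted with 10 mM Tris, OD at 540 nm. Triplicates, 3–5 experiments; IC50 per experiment, mean ± SD.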

[2] = Selectivity index, ratio of IC50 for human MCF10 cells to IC50 for human HL60 cells; assay type: toxicity; settings: MCF10 cells versus HL60 cells, read-out: Ratio IC50
How it was run: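 Selectivity index is the ratio of the IC50 for the normal line to the IC50 for the cancer line. Both IC50 values come from 72 h antiproliferative assays: SRB for adherent cells, MTT for HL-60.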

[3] = tested on: Raji; assay: Antiproliferative activity against human Raji cells; assay type: functional, cell-based
[4] = tested on: HT-29; assay: Antiproliferative activity against human HT-29 cells at 290 uM; assay type: functional, cell-based
[5] = tested on: CEM/C2; assay: Antiproliferative activity against human CEM/C2 cells; assay type: functional, cell-based
[6] = Antiproliferative activity against human HCV29T cells; assay type: functional, cell-based
[7] = tested on: A549; assay: Antiproliferative activity against human A549 cells; assay type: functional, cell-based
[8] = tested on: MCF7; assay: Potency index, ratio of bestatin IC50 to compound IC50 for human MCF7 cells; assay type: functional
[9] = Antioxidant activity assessed as ABTS free radical scavenging activity; assay type: functional
[10] = Selectivity index, ratio of IC50 for mouse BALB/3T3 cells to IC50 for human Jurkat cells; assay type: toxicity; settings: BALB/3T3 cells versus Jurkat cells, read-out: Ratio IC50
[11] = Selectivity index, ratio of IC50 for mouse BALB/3T3 cells to IC50 for human HL60 cells; assay type: toxicity; settings: BALB/3T3 cells versus HL60 cells, read-out: Ratio IC50
How it was run: (§1)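 Ratio of the BALB/3T3 IC50 to the HL-60 or HL-60/MX2 IC50. Cells were plated at 1 × 10^4 per well 24 h before dosing and exposed for 72 h to 0.01–1000 µg/mL from DMSO stock. BALB/3T3 was read by SRB (TCA fix, 540 nm) and the leukemia lines by MTT (4 h, SDS/DMF lysis, 570 nm). Triplicates; 3–5 experiments.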

[12] = Selectivity index, ratio of IC50 for mouse BALB/3T3 cells to IC50 for human HL60/MX2 cells; assay type: toxicity; settings: BALB/3T3 cells versus HL60/MX2 cells, read-out: Ratio IC50; how it was run: as §1
[13] = Selectivity index, ratio of IC50 for mouse BALB/3T3 cells to IC50 for human Raji cells; assay type: toxicity; settings: BALB/3T3 cells versus Raji cells, read-out: Ratio IC50
[14] = Selectivity index, ratio of IC50 for mouse BALB/3T3 cells to IC50 for human CCRF-CEM cells; assay type: toxicity; settings: BALB/3T3 cells versus CCRF-CEM cells, read-out: Ratio IC50
[15] = Selectivity index, ratio of IC50 for mouse BALB/3T3 cells to IC50 for human MV411 cells
[16] = Selectivity index, ratio of IC50 for mouse BALB/3T3 cells to IC50 for human DU145 cells
[17] = Selectivity index, ratio of IC50 for mouse BALB/3T3 cells to IC50 for human HCV29T cells; assay type: toxicity; settings: BALB/3T3 cells versus HCV29T cells, read-out: Ratio IC50
[18] = Selectivity index, ratio of IC50 for mouse BALB/3T3 cells to IC50 for human A549 cells
[19] = tested on: HL-60; assay: Cell cycle arrest in human HL60 cells assessed as accumulation at G0/G1 phase at 1 to 3 ug/ml after 72 hrs by propidium iodide staining based flow cytometry; assay type: functional
How it was run: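 HL-60 seeded at 2 × 10^5 cells/mL 24 h before treatment, exposed 72 h to 1 or 3 µg/mL, with DMSO solvent and cisplatin controls. Cells fixed in 70% ethanol at −20°C, treated with RNase 8 µg/mL at 37°C for 1 h, stained 30 min with PI 50 µg/mL at 4°C. DNA content by flow cytometry; three independent experiments, mean ± SD.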

[20] = tested on: HL-60; assay: Decrease in cyclin E expression in human HL60 cells at 1 ug/ml after 72 hrs by Western-blot analysis; assay type: functional, cell-based
How it was run: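 HL-60 (2 × 10^5 cells/mL) treated 72 h at 1 µg/mL with DMSO control, then lysed in RIPA buffer with protease/phosphatase inhibitors. 100 µg protein resolved on 4–20% gels and transferred to nitrocellulose. Probed with rabbit primary antibody, fluorescein-linked anti-rabbit secondary, then anti-fluorescein–alkaline phosphatase with ECF substrate; fluorescence scanned. Densitometry normalized to actin, reported as fold change versus control.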

[21] = tested on: HL-60; assay: Induction of apoptosis in human HL60 cells assessed as increase in late apoptotic cells at 3 ug/ml after 72 hrs by APC-Annexin V/propidium iodide staining based flow cytometry relative to control; assay type: functional, cell-based
How it was run: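 HL-60 (2 × 10^5 cells/mL, seeded 24 h before) treated 72 h at 3 µg/mL alongside a DMSO control. Cells suspended in APC-Annexin V in HEPES binding buffer pH 7.4 with 1.8 mM CaCl2, 15 min dark at rt, then PI at 0.1 mg/mL final. Flow cytometry: PI+/Annexin+ counted as late apoptotic/necrotic. Three experiments, mean ± SD, p≤0.05 versus control.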

[22] = Acute toxicity in Wistar rat assessed as mortaliity topically applied to shaved dorsal skin as single dose for 24 hrs measured for 14 days; settings: in vivo, topical or ocular
How it was run: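 Wistar rats, 5 males and 5 females; single 2000 mg/kg bw dermal application to shaved dorsal skin (about 41 cm2 per male, 31 cm2 per female) for 24 h. General and detailed clinical observations daily over a 14-day observation period, then animals euthanized; treated skin examined for pathological changes.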

[23] = Acute toxicity in Balbc/cmdb mouse assessed as clinical signs at 300 mg/kg, po administered as single dose in first stage of experiment measured immediately post dose; assay type: organism-based; settings: in vivo
How it was run: (§2)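 Acute toxic class method per OECD Guideline 423 / EU Method B.1 tris, run in three stages of three female Balbc/cmdb mice each. Fasted about 3 h, then given a single dose by metal stomach tube in DMSO at 0.5 mL/100 g bw. Stage doses were 300, 2000, then 2000 mg/kg bw. General and detailed clinical observations daily for 14 days; body weights recorded.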

[24] = Acute toxicity in Balbc/cmdb mouse assessed as clinical signs at 300 mg/kg, po administered as single dose in first stage of experiment measured for 14 days; assay type: organism-based; settings: in vivo, 336 h; how it was run: as §2
[25] = Acute toxicity in Balbc/cmdb mouse assessed as clinical signs at 2000 mg/kg, po administered as single dose in second stage of experiment measured for 14 days; assay type: organism-based; settings: in vivo, 336 h; how it was run: as §2
[26] = Acute toxicity in Balbc/cmdb mouse assessed as clinical signs at 2000 mg/kg, po administered as single dose in third stage of experiment measured immediately post dose; assay type: organism-based; settings: in vivo; how it was run: as §2

CCOC(=O)C1(C(=O)OCC)Cc2cc(OCc3ccccc3)cc(OCc3ccccc3)c2C=N1
IC50 [1]: 6.8 µM
selectivity ratio [2]: 4 to 8
IC50 [3]: 0.6 µM
growth inhibition (GI) [4]: inactive
IC50 [5]: 0.4 µM
IC50 [6]: 8.8 µM
IC50 [7]: 13.1 µM
Ratio IC50 [8]: 15
Activity [9]: inactive
selectivity ratio [10]: 2.5
selectivity ratio [11]: 5.8
selectivity ratio [12]: 7
selectivity ratio [13]: 59.8
selectivity ratio [14]: 51.3
Ratio IC50 [15]: 0.6
Ratio IC50 [16]: 4.8
selectivity ratio [17]: 4.1
Ratio IC50 [18]: 2.7
Activity [19]: Active
Activity [20]: Active
Activity [21]: Active
LD50 at 14 days [22]: > 2000 mg/kg
Activity [23]: Toxic
Activity [24]: Non-Toxic
Activity [25]: Non-Toxic
Activity [26]: Toxic
